According to ChEMBL document CHEMBL1138395, “Adamantane sulfone and sulfonamide 11-beta-HSD1 Inhibitors” (Bioorg Med Chem Lett, 2007):

Assays:
[1] = Metabolic stability in mouse liver microsomes assessed as compound remaining after 30 mins; format: ADME, Microsome; details: read-out: Stability
How it was run: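 Test compound incubated with mouse liver microsomes for 30 min; percent of parent compound remaining afterward reported.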

[2] = biological target: T1, 11-beta-hydroxysteroid dehydrogenase type 2 (Mus musculus, UniProt P51661); experiment: Inhibition of mouse HSD2 assessed as interconversion of cortisone to cortisol
T1 sequence (P51661 whole entry): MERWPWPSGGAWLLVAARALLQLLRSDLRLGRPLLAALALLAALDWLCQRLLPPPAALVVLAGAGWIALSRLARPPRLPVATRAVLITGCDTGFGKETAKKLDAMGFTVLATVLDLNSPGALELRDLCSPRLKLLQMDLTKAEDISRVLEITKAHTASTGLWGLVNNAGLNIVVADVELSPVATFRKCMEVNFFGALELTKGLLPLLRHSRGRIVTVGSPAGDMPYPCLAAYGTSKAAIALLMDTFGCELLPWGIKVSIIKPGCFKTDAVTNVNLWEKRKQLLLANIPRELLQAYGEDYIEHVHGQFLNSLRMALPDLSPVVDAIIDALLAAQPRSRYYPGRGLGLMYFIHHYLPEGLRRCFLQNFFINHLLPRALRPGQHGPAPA
How it was run: (§1)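 Enzyme inhibition measured as blocking the interconversion between cortisone and cortisol by mouse HSD1 (reported as Ki) or mouse HSD2 (reported as IC50); values are means of at least two experiments.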

[3] = Oral bioavailability in mouse at 5 mg/kg, iv and 10 mg/kg, po; format: ADME, organism-based; details: in vivo
[4] = Half life in mouse at 5 mg/kg, iv and 10 mg/kg, po; format: ADME, organism-based; details: in vivo
[5] = AUC in mouse at 5 mg/kg, iv and 10 mg/kg, po; format: ADME, organism-based; details: plasma
[6] = Volume of distribution at steady state in mouse at 5 mg/kg, iv and 10 mg/kg, po; format: ADME, organism-based; details: in vivo, read-out: Vdss
[7] = Volume of distribution at terminal phase in mouse at 5 mg/kg, iv and 10 mg/kg, po; format: ADME, organism-based; details: in vivo, read-out: Vbeta
[8] = Plasma clearance in mouse at 5 mg/kg, iv and 10 mg/kg, po; format: ADME, organism-based
[9] = biological target: 11-beta-hydroxysteroid dehydrogenase 1 (Mus musculus, UniProt P50172); experiment: Inhibition of mouse HSD1 assessed as interconversion of cortisone to cortisol; how it was run: as §1
[10] = biological target: T2, 11-beta-hydroxysteroid dehydrogenase 1 (Homo sapiens, UniProt P28845); experiment: Inhibition of human HSD1 expressed in HEK cells; format: cell-based, HEK293
[11] = biological target: T2, 11-beta-hydroxysteroid dehydrogenase 1; experiment: Inhibition of human HSD1 assessed as interconversion of cortisone to cortisol
[12] = biological target: T3, 11-beta-hydroxysteroid dehydrogenase type 2 (Homo sapiens, UniProt P80365); experiment: Inhibition of human HSD2 assessed as interconversion of cortisone to cortisol
T3 sequence (P80365 whole entry): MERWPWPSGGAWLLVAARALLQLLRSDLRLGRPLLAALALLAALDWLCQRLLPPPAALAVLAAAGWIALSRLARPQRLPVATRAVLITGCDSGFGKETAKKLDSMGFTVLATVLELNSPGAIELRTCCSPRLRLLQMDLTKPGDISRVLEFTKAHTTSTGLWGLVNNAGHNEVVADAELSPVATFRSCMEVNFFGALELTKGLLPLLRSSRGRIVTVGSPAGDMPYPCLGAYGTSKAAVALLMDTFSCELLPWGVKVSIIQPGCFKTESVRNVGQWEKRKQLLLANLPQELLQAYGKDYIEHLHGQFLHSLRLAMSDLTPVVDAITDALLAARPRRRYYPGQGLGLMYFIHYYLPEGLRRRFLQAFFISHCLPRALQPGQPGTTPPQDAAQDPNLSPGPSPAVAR

Sequence of 11-beta-hydroxysteroid dehydrogenase 1 (Mus musculus, UniProt P50172) (P50172 whole entry): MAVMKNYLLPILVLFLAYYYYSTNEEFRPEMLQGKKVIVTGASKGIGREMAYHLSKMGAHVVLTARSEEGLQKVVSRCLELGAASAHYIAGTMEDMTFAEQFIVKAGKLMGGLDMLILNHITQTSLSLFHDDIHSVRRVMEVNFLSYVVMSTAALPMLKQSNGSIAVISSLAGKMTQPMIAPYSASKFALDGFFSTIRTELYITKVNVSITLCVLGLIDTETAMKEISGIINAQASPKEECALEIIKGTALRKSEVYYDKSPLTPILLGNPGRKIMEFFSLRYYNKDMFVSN
T2 sequence (P28845 whole entry): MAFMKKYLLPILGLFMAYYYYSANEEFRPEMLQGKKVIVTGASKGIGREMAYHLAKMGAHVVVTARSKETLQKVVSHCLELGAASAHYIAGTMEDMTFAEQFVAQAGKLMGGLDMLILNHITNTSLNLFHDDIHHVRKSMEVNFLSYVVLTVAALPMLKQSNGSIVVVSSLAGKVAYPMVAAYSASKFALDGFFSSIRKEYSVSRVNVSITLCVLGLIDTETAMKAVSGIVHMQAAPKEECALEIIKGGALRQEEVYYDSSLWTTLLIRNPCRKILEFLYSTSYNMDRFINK

| SMILES | remaining at 0.5 h [1] [%] | IC50 [2] [nM] | bioavailability [3] [%] | half-life [4] [h] | AUC [5] [ng·h/mL] | Vd [6] [L/kg] | Vd [7] [L/kg] | clearance [8] [mL/min/kg] | Ki [9] [nM] | IC50 [10] [nM] | Ki [11] [nM] | IC50 [12] [nM] |
| --- | --- | --- | --- | --- | --- | --- | --- | --- | --- | --- | --- | --- |
| CC(C)(Oc1ccc(Cl)cc1)C(=O)N[C@H]1C2CC3CC1C[C@](S(N)(=O)=O)(C3)C2 | 96 | > 100000 | 150 | 1.8 | 18300 | 2.1 | 2.1 | 13.3 |  |  |  |  |
| CNS(=O)(=O)[C@]12CC3CC(C1)[C@@H](NC(=O)C(C)(C)Oc1ccc(Cl)cc1)C(C3)C2 | < 1 | > 100000 |  |  |  |  |  |  |  |  |  |  |
| CC(C)(Oc1ccccc1Cl)C(=O)N[C@H]1C2CC3CC1C[C@](S(C)(=O)=O)(C3)C2 |  | > 100000 |  |  |  |  |  |  | 2 | 120 | 5 | 5400 |
| CN(C)S(=O)(=O)[C@]12CC3CC(C1)[C@@H](NC(=O)C(C)(C)Oc1ccc(Cl)cc1)C(C3)C2 | < 1 | 100000 |  |  |  |  |  |  | 21 |  |  |  |
| CC(C)(Oc1ccc(Cl)cc1)C(=O)N[C@H]1C2CC3CC1C[C@](S(C)(=O)=O)(C3)C2 | 70 | > 100000 |  |  |  |  |  |  | 8 |  |  |  |
| CC(C)(Oc1cccc(Cl)c1)C(=O)N[C@H]1C2CC3CC1C[C@](S(N)(=O)=O)(C3)C2 |  | > 100000 |  |  |  |  |  |  | 6 | 320 | 4 | 6300 |

The remaining lines, values ahead:

| remaining at 0.5 h [1] [%] | IC50 [2] [nM] | bioavailability [3] [%] | half-life [4] [h] | AUC [5] [ng·h/mL] | Vd [6] [L/kg] | Vd [7] [L/kg] | clearance [8] [mL/min/kg] | Ki [9] [nM] | IC50 [10] [nM] | Ki [11] [nM] | IC50 [12] [nM] | SMILES |
| --- | --- | --- | --- | --- | --- | --- | --- | --- | --- | --- | --- | --- |
|  | > 100000 |  |  |  |  |  |  | 7 | 690 | 20 | > 100000 | COc1cc(F)ccc1OC(C)(C)C(=O)N[C@H]1C2CC3CC1C[C@](S(C)(=O)=O)(C3)C2 |
| 36 | > 100000 |  |  |  |  |  |  | 2 | 83 | 4 | 5500 | CC(C)(Oc1ccccc1Cl)C(=O)N[C@H]1C2CC3CC1C[C@](S(N)(=O)=O)(C3)C2 |
| 59 | > 100000 |  |  |  |  |  |  | 4 | 300 | 8 | 3300 | CC(C)(Oc1ccc(F)cc1Cl)C(=O)N[C@H]1C2CC3CC1C[C@](S(=O)(=O)CC(N)=O)(C3)C2 |
|  | > 100000 |  |  |  |  |  |  | 7 |  |  |  | CCS(=O)(=O)[C@]12CC3CC(C1)[C@@H](NC(=O)C(C)(C)Oc1ccc(F)cc1Cl)C(C3)C2 |
| < 1 | 87000 |  |  |  |  |  |  | 38 | 500 | 110 | 15000 | CC(C)(Oc1ccc(F)cc1Cl)C(=O)N[C@H]1C2CC3CC1C[C@](S(=O)(=O)CCCN1CCOCC1)(C3)C2 |
